Key:
[1] = melting temperature; fluorescence melt of hairpins on a sequencing array, two-state fit, raised by 9.35 °C to match UV melts; details: sodium 0.088 M
In short: (§1)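 To match UV melts, fitted temperatures were raised by 9.35 °C. These fits were bootstrapped two-state models that gave melting temperature and folding enthalpy, combined by inverse variance over four replicates. The input was normalised Cy3 fluorescence of library hairpins with annealed Cy3 and quencher oligos on a sequenced MiSeq flow cell, imaged in 50 mM Na-HEPES pH 8.0, 25 mM NaCl in 2.5 °C steps up to 60 °C.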

[2] = folding enthalpy; higher = less favourable; fluorescence melt of hairpins on a sequencing array, two-state fit; details: sodium 0.088 M
In short: as §1

Row | Sequence | Tm [1] [°C] | folding enthalpy [2] [kcal/mol]
1 | GGTCCCGAAAGGGCAACC ((((((....)))..))) | 38.4 | -12.4
2 | GATCCGGTTGCGGATC ((((((....)))))) | 59.6 | -40.3
3 | GAGCAGGAAACTGCTC ((((((....)))))) | 62.3 | -37.8
4 | GGGATCGAAAGATAGCCC ((((((....)))..))) | 32.4 | -17.3
5 | GTCCTCGAAAGAGGCGAC ((((((....)))..))) | 50.9 | -17
6 | GTGTATGAAAATACAC ((((((....)))))) | 52.5 | -36.1
7 | GCGAATTGTCGC ((((....)))) | 46 | -17
8 | GGAATCGAAAGATGTCC ((((((....))).))) | 32.5 | -15.6
9 | GAGTTCACGAAAGTGCTC (((..(((....)))))) | 28.1 | -10.9
10 | GCACCGCGAAAGCGAGGC ((..(((....)))..)) | 53.2 | -14.6
11 | GATCATTTTAATGATC ((((((....)))))) | 53.6 | -53.2
12 | GATCCGAAGCGGATC ((((((...)))))) | 55.4 | -37
13 | GCCGGCGAAAGCCTGGGC ((((((....)))..))) | 60 | -24.5
14 | GATCTCCGGCGAGATC ((((((....)))))) | 50.7 | -27.1
15 | GTACTCGAAAGAGTAC ((((((....)))))) | 61 | -36.2
16 | GCACCGCGAAAGCGAAGC ((..(((....)))..)) | 41.4 | -11.7
17 | GTCGGGGCGAAAGCCGAC (((..(((....)))))) | 56.9 | -17.2
18 | GCAACGCGAAAGCTGTGC (((..((....))..))) | 48.9 | -15.2
19 | GATGCCGAAAGGCTGATC ((((((....)))..))) | 36.6 | -9.91
20 | GCAGTAACGAAAGTTTGC (((..(((....)))))) | 37.6 | -21.9
21 | GGGCGGGGAAACTCGCCC (((((.(....).))))) | 67.4 | -41.3
22 | CGAGCGGAAACGCTATCG ((((((....)))..))) | 35.1 | -13.1
23 | GAGTGTGGAAACACGTTC ((..(((....)))..)) | 42.9 | -12.2
24 | GTTGGTGGAAACACTAGC (.(.(((....))).).) | 27.8 | -9.95

Row | Sequence | Tm [1] [°C] | folding enthalpy [2] [kcal/mol]
25 | ATAGGGAAACCTAT (((((....))))) | 32.4 | -11.2
26 | GTTGACGAAAGTCGAAC ((((((....))).))) | 45.4 | -18.4
27 | GCGTAAGGAAACTTATGC ((.((((....)))).)) | 45.6 | -31.2
28 | ATATCGAAAGATAT (((((....))))) | 42.2 | -15.8
29 | GGTCCTGGAAACAGGGTC (..((((....))))..) | 37.8 | -16.1
30 | GTTCACGAAAGTGGTAAC ((((((....)))..))) | 25.6 | -12.5
31 | GAGCACGAAAGTGCACTC ((((((....)))..))) | 58 | -11.9
32 | GCTTGCGAAAGCAGTAGC ((((((....)))..))) | 45.7 | -17.8
33 | GATCGTGGGAACGATC ((((((....)))))) | 61 | -38.5
34 | GATCTATAGGTAGATC ((((((....)))))) | 42.2 | -32.8
35 | GAGTGTGGAAACGTACTC ((((..(....)..)))) | 35.5 | -22.9
36 | GTGGCTGGAAACAGCCGC (.(((((....))))).) | 63 | -17.4
37 | GCCGAACGAAAGTTGGGC (((.(((....))).))) | 58.5 | -38.8
38 | GGTGCTGGAAACAGTACC (((.(((....))).))) | 53.5 | -43.3
39 | GAGGAACGAAAGTTGCTC (((.(((....))).))) | 53.9 | -47.7
40 | GCCTGGCGAAAGCCGCGC ((..(((....)))..)) | 52.3 | -16.8
41 | GACAAAGGAAACTTTGCC (.(((((....))))).) | 33.3 | -21.6
42 | GCCATGCGAAAGCTCGGC (((..((....))..))) | 52.5 | -23.6
43 | GATCAACCAGTTGATC ((((((....)))))) | 50.4 | -41.9
44 | GATCTCTACAGAGATC ((((((....)))))) | 55.8 | -45.2
45 | GATGATGGAAACATCGTC ((.((((....)))).)) | 47.4 | -32.3
46 | GCGACGATTCGC ((((....)))) | 44.6 | -15.9
47 | GATCAGTGGGCTGATC ((((((....)))))) | 54.4 | -48.6
48 | GTGTCTGGAAACGGATAC ((.((.(....).)).)) | 36.6 | -17.2

Row | Sequence | Tm [1] [°C] | folding enthalpy [2] [kcal/mol]
49 | GACGGCGGAAACGTCGTC ((((.((....)).)))) | 61.1 | -52.8
50 | GCAGGGGGAAACCCCTAC (.(((((....))))).) | 35.4 | -14.2
51 | GATCTCGGAAGAGATC ((((((....)))))) | 63.6 | -37.4
52 | GGCCGGTCGAAAGACGCC (((..(((....)))))) | 48.4 | -21.9
53 | GGTCTCGAAAGAGCACC ((((((....))).))) | 46.5 | -22.8
54 | GTAGAACGAAAGTTATAC (((.(((....))).))) | 44.1 | -33.9
55 | TTTTCGAAAGAAAA (((((....))))) | 37.8 | -15.1
56 | GATCATATCAATGATC ((((((....)))))) | 48.3 | -27.9
57 | GCGACTGTCGC ((((...)))) | 48 | -33
58 | GACAGCGAAAGCTGCGTC ((((((....)))..))) | 48 | -10.1
59 | GCCCCGCGAAAGCGACGC ((..(((....)))..)) | 31.3 | -10.6
60 | GGTAGTCGAAAGACCACC (((.(((....))).))) | 45.7 | -24.7
61 | GATCAAGTTTTGATC ((((((...)))))) | 45.4 | -29.4
62 | GTGTTGGGAAACTAACAC (((((.(....).))))) | 46.7 | -36.4
63 | GATCTGCCATCAGATC ((((((....)))))) | 49.4 | -46
64 | GAACACGGAAACGCGTTC ((((.((....)).)))) | 48.1 | -35.8
65 | GATCGGGATCCGATC ((((((...)))))) | 55.6 | -39.3
66 | ACTTTGAAAAAAGT (((((....))))) | 30.6 | -8.08
67 | GTTCTACGAAAGTATAAC (((.(((....))).))) | 34.5 | -24
68 | GTCTCATCGAAAGATGAC (((..(((....)))))) | 35.4 | -10.9
69 | GGGATGCCGAAAGGCCCC (((..(((....)))))) | 46.6 | -15.6
70 | GCGGCAGACCGC ((((....)))) | 56.2 | -23.2
71 | GCGATAATTCGC ((((....)))) | 48.2 | -23.5
72 | GTACGCGCGAAAGCGTAC (((..(((....)))))) | 61.3 | -20.2

Row | Sequence | Tm [1] [°C] | folding enthalpy [2] [kcal/mol]
73 | GCAGACGAAAGTCCTGC ((((((....))).))) | 52.9 | -23.8
74 | GGGTGACGAAAGTCCCC (((.(((....)))))) | 58.4 | -34.9
75 | GTTGGTGCGAAAGCAAAC (((..(((....)))))) | 43 | -20.7
76 | GCGAACGAAAGTTGCGC ((((((....))).))) | 53.9 | -36.9
77 | GTAAGAACGAAAGTTTAC (((..(((....)))))) | 24.3 | -8.19
78 | GTTTGGACGAAAGTCAAC (((..(((....)))))) | 34.7 | -12.7
79 | GGCGTGGGAAACTACGCC (((((.(....).))))) | 61.2 | -48
80 | GATCCGTCCACGGATC ((((((....)))))) | 64.1 | -43
81 | GTATTAGGAAACTAATAC (((((((....))))))) | 46.3 | -38
82 | GACACGGAAACGTGTC ((((((....)))))) | 67.7 | -34.9
83 | GCGGCCGAAAGGCATCGC ((((((....)))..))) | 53.1 | -23
84 | GACTGTGGAAACACAGCC (.(((((....))))).) | 43.7 | -13.7
85 | GTCTGCGAAAGCAATGAC ((((((....)))..))) | 39.3 | -16.8
86 | GATCCAGCTTGGATC ((((((...)))))) | 52 | -32.9
87 | GAGAGCCGAAAGGCACTC (((.(((....))).))) | 61.1 | -20.2
88 | GGATCCGAAAGGAGCTCC ((((((....)))..))) | 44.2 | -13.4
89 | GACGCGGGAAACCGTGTC (((.(((....))).))) | 58.2 | -39.4
90 | GAATGTGGAAACATGTTC (((..((....))..))) | 31.4 | -18.7
91 | GATCTCGCTTGAGATC ((((((....)))))) | 54.4 | -36.8
92 | GCAGGCGAAAGCCAATGC ((((((....)))..))) | 49.1 | -15.5
93 | GCTCAACGAAAGTTAGC (((.(((....)))))) | 41.1 | -22.2

Reference: the array DNA melting data of Ke et al. (doi:10.1101/2024.01.08.574731)
